Experimental data taken from paper PMC12222688 (Scientific Reports, 2025).

Target: plasma kallikrein (pKal) (Homo sapiens, UniProt P03952)
Test: cell-free fluorogenic substrate enzyme activity assay with recombinant pKal
Format: biochemical
Method in brief: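 Human recombinant plasma kallikrein was dissolved in deionized water and used with its protein-specific fluorogenic substrate under cell-free conditions. Test compound, at concentrations up to 3000 µg/mL, was incubated with substrate solution for 30 min at 37 °C. Fluorescence was read on a microplate reader. Autofluorescence was subtracted, and relative fluorescence units were normalized to blank samples.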

plasma kallikrein (pKal), sequence (P03952 20-390): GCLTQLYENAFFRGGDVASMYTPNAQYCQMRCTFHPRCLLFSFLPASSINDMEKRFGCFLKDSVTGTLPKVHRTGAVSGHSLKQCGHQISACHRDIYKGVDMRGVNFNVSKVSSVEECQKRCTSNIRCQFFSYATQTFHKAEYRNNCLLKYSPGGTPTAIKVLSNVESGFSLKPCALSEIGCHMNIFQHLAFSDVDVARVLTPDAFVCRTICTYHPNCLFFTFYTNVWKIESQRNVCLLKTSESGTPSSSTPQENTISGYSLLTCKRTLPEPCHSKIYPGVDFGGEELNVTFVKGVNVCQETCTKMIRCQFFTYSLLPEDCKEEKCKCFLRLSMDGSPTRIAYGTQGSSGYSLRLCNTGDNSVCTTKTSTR
plasma kallikrein (pKal), sequence (P03952 391-638): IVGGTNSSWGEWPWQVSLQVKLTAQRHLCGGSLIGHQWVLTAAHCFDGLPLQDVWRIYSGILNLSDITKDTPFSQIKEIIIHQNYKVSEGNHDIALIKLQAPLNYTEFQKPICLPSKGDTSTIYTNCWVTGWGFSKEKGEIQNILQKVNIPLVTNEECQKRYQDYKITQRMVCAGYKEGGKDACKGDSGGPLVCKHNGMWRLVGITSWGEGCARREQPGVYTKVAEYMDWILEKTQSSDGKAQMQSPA

IC50: 313 µM
SMILES: C[C@@H]1O[C@@H](O[C@@H]2[C@@H](O)[C@H](OCCc3ccc(O)c(O)c3)O[C@H](CO)[C@H]2OC(=O)/C=C/c2ccc(O)c(O)c2)[C@H](O)[C@H](O)[C@H]1O [acteoside]
